Rows were chosen to be rich in hits. Some 2.9% of all compounds tested hit in one or more screens of this group.
S100A4 inh HTS – inhibitors of S100A4-myosin IIA peptide binding, primary screen, biochemical, fluorescence polarization, TAMRA-MyoIIA peptide | Protein S100-A4 (Homo sapiens), P26447 | actives 0.14% (n = 360,000) | inhibition, % at 10.7 µM;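 active = mean inhibition of at least 70% across replicates, with every replicate also reaching that level; inconclusive = mean inhibition reaches 70% but some replicates fall short; inactive = mean inhibition below 70%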
Target sequence (P26447 whole entry, looked up): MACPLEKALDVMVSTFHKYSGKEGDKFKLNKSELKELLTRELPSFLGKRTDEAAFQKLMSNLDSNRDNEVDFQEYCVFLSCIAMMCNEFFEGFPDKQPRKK
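Material: human S100A4 monomer with TAMRA-labelled myosin IIA peptide; buffer or medium: HEPES pH 7.2 with CaCl2, KCl, NaCl, DTT, Triton; compound dosing: one concentration per compound; schedule: 5 min incubation before reading; benchmarks: neutral control DMSO, positive control TFP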
CAL PDZ FP-1 – CAL PDZ peptide-binding inhibitors, primary screen, biochemical, fluorescence polarization, Cer-tagged CAL PDZ, HTS | purified CAL PDZ, TMR-peptide fluorescence polarization, 1 h | actives 0.02% (n = 330,000) | Golgi-associated PDZ and coiled-coil motif-containing protein (Homo sapiens), Q9HD26 | inhibition, % at 20 µM;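 active = highest replicate inhibition of at least 40%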;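 note: plate controls were DMSO neutral control wells for no effect and unlabeled competitor peptide control wells for full effect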
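Read-out basis: mP drop reported as inhibition | Assay system: Tagged CAL PDZ protein CerCALP, purified | Benchmarks: Unlabelled peptide for full inhibition, DMSO wells as neutral | Schedule: 1 h incubation at room temperature before polarization reading | Buffer or medium: Sodium phosphate/NaCl buffer pH 7.4 with TCEP, IgG, Thesit | Doses: Single point, 20 µM | Measured by: Fluorescence polarization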
CAL PDZ FP-2 – untagged CAL PDZ binding inhibitors, primary screen, biochemical, fluorescence polarization, HTS; Golgi-associated PDZ and coiled-coil motif-containing protein (Homo sapiens), Q9HD26; purified CAL PDZ, TMR-peptide fluorescence polarization, 1 h; inhibition, % at 24.9 µM; actives 0.92% (n = 300,000); AID 602252, 2012;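 active = mean inhibition of at least 30% with at least half of replicates also reaching 30%; inconclusive = no clear call, values can overlap the other calls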;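 note: 0% = DMSO neutral control and 100% = excess unlabeled competitor peptide PRC23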
DENV2 CPE rescue – inhibitors of DENV2 cytopathic effect, primary screen, cell-based, plate reader, single concentration; DENV2-infected cells, cytopathic effect rescue; AID 651640, 2012; actives 1.7% (n = 350,000); CPE inhibition, % at 9.99 µM; in the data active = CPE inhibition above about 20%, passing the limit was not always enough; inconclusive = no clear call, values can overlap the other calls; tested in BHK-21 cells;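 note: 0% = median of neutral control wells and 100% = median of positive control wells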
ERAP1 inh – human ERAP1 aminopeptidase inhibitors, primary screen, biochemical, single point, plate reader; Endoplasmic reticulum aminopeptidase 1 (Homo sapiens), Q9NZ08; recombinant ERAP1, Leu-AMC fluorescence, 60 min; inhibition, % at 10.7 µM; actives 0.15% (n = 340,000);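 active = mean replicate inhibition of at least 30%, or all replicates individually reaching that 30% level; inactive = mean below 30% and not every replicate reaching it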;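 note: 0% = neutral control wells and 100% = L-leucinethiol positive control wells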
SIRT5 block – SIRT5 desuccinylase inhibitors, primary screen, biochemical, fluorescence imaging, single point, set 5; NAD-dependent protein deacylase sirtuin-5, mitochondrial (Homo sapiens), Q9NXA8; Purified SirT5, succinyl-peptide AMC, trypsin-coupled fluorescence; inhibition, % at 15 µM; actives 1.1% (n = 330,000); in the data active = inhibition above about 15%; inconclusive = no clear call, values can overlap the other calls
Target sequence (Q9NXA8 whole entry, looked up): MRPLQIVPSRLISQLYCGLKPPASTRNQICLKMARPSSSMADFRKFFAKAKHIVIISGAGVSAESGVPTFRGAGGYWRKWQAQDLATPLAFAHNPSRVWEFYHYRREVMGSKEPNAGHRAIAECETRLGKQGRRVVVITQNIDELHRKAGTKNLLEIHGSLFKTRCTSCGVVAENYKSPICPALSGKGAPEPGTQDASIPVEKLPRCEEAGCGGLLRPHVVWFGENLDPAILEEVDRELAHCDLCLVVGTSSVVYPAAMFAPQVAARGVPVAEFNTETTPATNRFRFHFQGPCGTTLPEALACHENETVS
Starred values were filed as active, the others as inactive; ? = inconclusive; nt = not tested or not shown; ! = a repeat was not active.

SMILES | S100A4 inh HTS | CAL PDZ FP-1 | CAL PDZ FP-2 | DENV2 CPE rescue | ERAP1 inh | SIRT5 block
COC(=O)[C@@H]1[C@@H](CO)[C@@H]2Cn3c(ccc(-c4ccccc4)c3=O)[C@H]1N2CC1CCOCC1 | 5 | nt | nt | -11 | -1 | -2
COC(=O)[C@H]1[C@H](CO)[C@H]2Cn3c(ccc(C4=CCCCC4)c3=O)[C@@H]1N2CC1CCCCC1 | 1 | nt | nt | -7 | 4 | -6
CC(C)NC(=O)N1[C@@H]2c3ccc(-c4cccc(C(=O)N(C)C)c4)c(=O)n3C[C@H]1[C@H](CO)[C@H]2C(=O)O | 3 | nt | nt | ? | -1 | -33
O=C(Cc1ccccn1)N1CCCCN2[C@@H](CO)[C@@H](c3ccc(Br)cc3)[C@@H]2C1 | 1 | nt | nt | 33* | 3 | 0
Cc1ccc(N)cc1N | -2 | 0 | -1 | 66* | -1 | nt
C[N+]1(C)CCc2cc3c(cc2[C@H]1[C@@H]1OC(=O)c2c1ccc1c2OCO1)OCO3 | 29 | -1 | 0 | 2 | 53*! | 1
CC1=C2C[C@H]3[C@@H](CC=C4C[C@@H](O)CC[C@@]43C)[C@@H]2CC[C@]12O[C@@H]1C[C@H](C)CN[C@@H]1C2C (some centres not stated) | -3 | nt | nt | -13 | -2 | -1
COc1cccc(-c2ccc([C@@H]3[C@@H](CO)N4CCCCN(C(=O)Cc5ccncc5)C[C@@H]34)cc2)c1 | -5 | nt | nt | 6 | -1 | 0
C/C=C/c1ccc(C2[C@@H]3CN(C(=O)CN(C)C)C[C@H]2N3)cc1 (some centres not stated) | -1 | nt | nt | 2 | 3 | -1
Cc1ccccc1-[n+]1c(-c2ccccc2)cc(-c2ccccc2)cc1-c1ccccc1 | 40 | 0 | -7 | 76* | -4 | -1
Cc1ccccc1-c1ccc([C@H]2[C@@H](CO)N3CCCCN(C(=O)Cc4ccccn4)C[C@@H]23)cc1 | 15 | nt | nt | 8 | 2 | 2
CC(=O)O[C@H]1C[C@@H]2OC3C=C(C)CCC3(C)[C@@]1(C)[C@@]21CO1 (some centres not stated) | -2 | -1 | 1 | 106* | 1 | 1
COC(=O)[C@H]1[C@H](CO)[C@H]2Cn3c(ccc(-c4ccc(OC)cc4)c3=O)[C@@H]1N2C(=O)c1ccccc1F | -24 | nt | nt | 6 | 0 | -57
Cc1ccsc1/C=C1\C(=O)NC(=S)N(C)C1=O | -72 | 1 | nt | -2 | 3 | 4
COc1ccc(C(CC(C)=O)c2c(O)c3ccccc3oc2=O)cc1OC (configuration not stated) | -2 | nt | nt | 1 | 5 | -2
COCC(=O)N1[C@@H]2Cn3c(ccc(C4=CCCC4)c3=O)[C@H]1[C@@H](C(=O)OC)[C@@H]2CO | -4 | nt | nt | ? | 0 | -9
COC(=O)[C@@H]1[C@@H](CO)[C@@H]2Cn3c(ccc(C4=CCCC4)c3=O)[C@H]1N2CC1CCCCC1 | -4 | nt | nt | -4 | -3 | 4
O=C(NCc1cccnc1)Nc1ccc([N+](=O)[O-])cc1 | 3 | -1 | nt | 36* | 3 | -2
Cc1ccc(OC(=O)N(C)C[C@@H]2OCc3ccccc3-c3c(n(C)c4ccccc34)C(=O)N([C@@H](C)CO)C[C@H]2C)cc1 | -4 | nt | nt | 3 | -2 | 8
CCOC(=O)c1ccc(N=Cc2c(O)n(-c3ccc(OC)cc3)c(=S)[nH]c2=O)cc1 | -60 | -2 | -4 | 6 | 2 | 2
CCN1C[C@]2(COC)CC[C@H](OC)[C@@]34C5C[C@H]6C(=O)C5[C@](O)(C[C@H]6OC)[C@@](O)(C(OC)C23)[C@@H]14 (some centres not stated) | 4 | 0 | -3 | 44* | nt | nt
O=c1ccc2cc(OC3O[C@H](CO)[C@@H](O)[C@H](O)[C@H]3O)c(O)cc2o1 (some centres not stated) | -1 | -1 | -4 | 8 | 79* | -110
COc1ccc(CCC(=O)N2C[C@H]3C[C@@H](C2)c2cccc(=O)n2C3)cc1 | -2 | 0 | -1 | 3 | nt | nt
O=C(Cc1ccccn1)N1CCCCN2[C@H](C1)[C@H](c1ccc(-c3ccccc3)cc1)[C@@H]2CO | 8 | nt | nt | 43* | -1 | -3
O=C(Cc1ccncc1)N1CCCCN2[C@@H](CO)[C@@H](c3ccc(C#CC4(O)CCCC4)cc3)[C@@H]2C1 | -6 | nt | nt | 0 | 2 | -1
SMILES | S100A4 inh HTS | CAL PDZ FP-1 | CAL PDZ FP-2 | DENV2 CPE rescue | ERAP1 inh | SIRT5 block
O=C(Cc1cccnc1)N1CCCCN2[C@@H](CO)[C@@H](c3ccc(C#CC4CC4)cc3)[C@@H]2C1 | 5 | nt | nt | -2 | 0 | 0
CCC1CN1P(=O)(c1ccccc1)N1CC1CC (configuration not stated) | 7 | 0 | 113* | -4 | 2 | nt
O=C1NC(=O)N(Cc2ccccc2)C(=O)/C1=C\C=C\c1ccco1 | -4 | -1 | -3 | -3 | 16 | 6
O=[N+]([O-])c1ccc(Nc2ccccc2)cc1 | 6 | -1 | -3 | -4 | 5 | 6
CN1C(=O)C(=Cc2ccccc2OCc2ccc(Cl)cc2)C(=O)N(C)C1=O | 4 | -3 | -5 | -4 | 2 | 112*
O=C(NCc1cccnc1)Nc1ccccc1Cl | -2 | -2 | -1 | 9 | 1 | -2
C[C@H]1CN([C@@H](C)CO)C(=O)c2c(c3ccccc3n2C)-c2ccccc2CO[C@H]1CN(C)C(=O)Oc1ccccc1 | 0 | nt | nt | 81* | 2 | 5
CCOC(=O)c1ccc(N=Cc2c(O)n(-c3ccccc3F)c(=S)[nH]c2=O)cc1 | 122* | 0 | 0 | -3 | 1 | -1
N#Cc1cccc(-c2ccc([C@@H]3[C@H]4CN(C(=O)Cc5ccccc5)CCCCN4[C@H]3CO)cc2)c1 | 9 | nt | nt | 1 | -1 | -1
Cc1c(CCC(=O)N2C[C@H]3C[C@@H](C2)c2cccc(=O)n2C3)c(=O)oc2c(C)c(O)ccc12 | -6 | nt | nt | 56* | -16 | -20
C[N+]1(C)CCC(OC(=O)C(c2ccccc2)c2ccccc2)CC1 | -4 | 1 | 1 | -7 | 92* | 2
COc1ccc2c(c1)C13CCN4CC5=CCOC6CC(=O)N2C1C6C5CC43 (configuration not stated) | 1 | nt | nt | 71* | -1 | -3
C=CCn1c(O)c(C(CC)=Nc2ccc(C(=O)O)cc2)c(=O)[nH]c1=O | -5 | 0 | -4 | 18 | 0 | 3
COc1ccc(/C=C2\C(=O)NC(=S)N(C)C2=O)cc1C | -4 | -2 | -2 | nt | 34* | 4
C=CCCC1(C2=CCCCC2)C(=O)NC(=O)NC1=O | 12 | 0 | -7 | 27* | 3 | -4
CN(C)Cc1c[nH]c2cc([N+](=O)[O-])ccc12 | 5 | -1 | -6 | -5 | 1 | 16*
CCOS(C)(=O)=O | 21 | 0 | -2 | 48* | -8 | nt
